Data reported in ChEMBL document CHEMBL3997810, “A Novel Potent Anticancer Compound Optimized from a Natural Oridonin Scaffold Induces Apoptosis and Cell Cycle Arrest through the Mitochondrial Pathway” (J Med Chem, 2017).
The source made the active and inactive calls. No cut-off for these calls is given here.

Columns and labels:
MCF7 [1] = assay: Induction of ROS generation in human MCF7 cells at 1 uM after 36 hrs by DCF-DA staining based flow cytometry (reference value: 3.77%); format: functional
Summary of the method: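 MCF-7 cells exposed to 0–1 μM compound for 36 h, with DMSO as control; one arm pre-incubated with 2.5 mM NAC. Cells then loaded with DCF-DA at 37 °C for 15 min, harvested and resuspended in PBS. Fraction of DCF-positive cells measured by flow cytometry at Ex 480/Em 525 nm.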

MCF7 [2] = assay: Induction of apoptosis in human MCF7 cells assessed as chromatin condensation at 0.125 to 1 uM after 36 hrs by Hoechst 33342 staining based fluorescence microscopic method; format: functional, cell-based
MCF7 [3] = assay: Cell cycle arrest in human MCF7 cells assessed as accumulation at G1 phase at 1 uM after 48 hrs by propidium iodide staining based flow cytometry (reference value: 49.77%); format: functional
Summary of the method: (§1)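 MCF-7 cells, 5 × 10^4 per well, seeded overnight, then exposed to 0.125–1 μM compound, or DMSO, for 48 h. Ethanol-fixed (70%, −20 °C, 12 h) and stained with PI/RNase at 37 °C for 30 min. Phase distribution determined by flow cytometry.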

[4] = Antiproliferative activity against human BEL7404/CP20 cells after 48 hrs by MTT assay; format: functional, cell-based; conditions: BEL7404/CP20, 48 h
Summary of the method: (§2)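 Colorimetric MTT assay. KB-3-1, NCI-H460 and Bel-7404 cells were seeded at 4000 cells/well; resistant KB/CP4, NCI-H460/MX20 and Bel-7404/CP20 were seeded at 7000 cells/well. Cells were pre-incubated 24 h at 37 °C, 5% CO2, then exposed to a compound concentration series for 48 h with DMSO ≤0.25%. Absorbance read at 570 nm. Quadruplicate wells, three repeats; means ± SD.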

MCF7 [5] = assay: Induction of apoptosis in human MCF7 cells assessed as necrotic cells at 0.5 uM after 24 hrs by Annexin-V FITC/propidium iodide staining based flow cytometry (reference value: 0.102%); format: functional
MCF7 [6] = assay: Induction of apoptosis in human MCF7 cells assessed as increase in cytochrome c protein expression at 0.5 to 1 uM after 48 hrs by Western blot method; format: functional, cell-based
Summary of the method: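 MCF-7 cells were treated at 0, 0.125, 0.25, 0.5 or 1 μM for 48 h, washed in ice-cold PBS and lysed on ice for 20 min. Lysates were spun at 13,000 g, 4 °C. 20 μg protein was run on SDS-PAGE and blotted to PVDF, probed overnight at 4 °C with primary antibodies, then with fluorescent secondary antibodies. Band density was expressed relative to β-actin; three independent experiments.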

MCF7 [7] = assay: Cell cycle arrest in human MCF7 cells assessed as accumulation at G2/M phase at 0.5 uM after 48 hrs by propidium iodide staining based flow cytometry (reference value: 13.05%); format: functional; summary of the method: as §1
Bel-7402 [8] = assay: Cell cycle arrest in human Bel7402 cells assessed as accumulation at S phase at 1 uM after 48 hrs by propidium iodide staining based flow cytometry (reference value: 8.78%); format: functional
KB 3-1 = assay: Antiproliferative activity against human KB-3-1 cells after 48 hrs by MTT assay; format: functional, cell-based; conditions: KB 3-1, 48 h; summary of the method: as §2
Mus musculus = assay: Toxicity in Balb/c nude mouse xenografted with human MCF7 cells assessed as changes in body weight at 20 mg/kg/day, iv for 4 weeks measured once in 2 days during compound dosing; format: organism-based; conditions: in vivo
Summary of the method: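 Mice received 1 × 10^6 tumor cells subcutaneously in the right flank: MCF-7 in male BALB/c nude mice aged six weeks, H22 in male ICR mice aged five weeks. After 7 d they were randomized (six or eight per group). Dosing was 20 mg/kg iv daily in 10% DMF/2% poloxamer/88% saline for 21 or 28 days; saline control. Body weight was recorded every 2 days.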

Bel-7402 [9] = assay: Cell cycle arrest in human Bel7402 cells assessed as accumulation at S phase at 2 uM after 48 hrs by propidium iodide staining based flow cytometry (reference value: 8.78%); format: functional
Bel-7402 [10] = assay: Cell cycle arrest in human Bel7402 cells assessed as accumulation at G1 phase at 2 uM after 48 hrs by propidium iodide staining based flow cytometry (reference value: 34.61%); format: functional
MCF7 [11] = assay: Cell cycle arrest in human MCF7 cells assessed as accumulation at G1 phase at 0.25 uM after 48 hrs by propidium iodide staining based flow cytometry (reference value: 49.77%); format: functional; summary of the method: as §1
Bel-7402 [12] = assay: Cell cycle arrest in human Bel7402 cells assessed as accumulation at G2/M phase at 0.5 uM after 48 hrs by propidium iodide staining based flow cytometry (reference value: 56.61%); format: functional
Bel-7402 [13] = assay: Cell cycle arrest in human Bel7402 cells assessed as accumulation at G2/M phase at 1 uM after 48 hrs by propidium iodide staining based flow cytometry (reference value: 56.61%); format: functional
H22 = assay: Antitumor activity against […] cells xenografted in ICR mouse assessed as tumor growth inhibition at 20 mg/kg/day, iv for 3 weeks; format: functional, organism-based
Summary of the method: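 Male ICR mice (5 weeks old) inoculated subcutaneously in the right flank with 1 × 10^6 H22 cells. After 7 d, randomized into groups of eight or six. Dosed iv 20 mg/kg daily in 10% DMF/2% poloxamer/88% saline. Cyclophosphamide 20 mg/kg iv as positive control; saline as negative control. Body weight and tumour volume (L × W²/2) every 2 days; inhibition calculated from final tumour weights.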

MCF7 [14] = assay: Cell cycle arrest in human MCF7 cells assessed as accumulation at S phase at 0.125 uM after 48 hrs by propidium iodide staining based flow cytometry (reference value: 37.18%); format: functional; summary of the method: as §1
Bel-7402 [15] = assay: Cell cycle arrest in human Bel7402 cells assessed as accumulation at G1 phase at 4 uM after 48 hrs by propidium iodide staining based flow cytometry (reference value: 34.61%); format: functional
Bel-7402 [16] = assay: Cell cycle arrest in human Bel7402 cells assessed as accumulation at G2/M phase at 2 uM after 48 hrs by propidium iodide staining based flow cytometry (reference value: 56.61%); format: functional
Bel-7402 [17] = assay: Cell cycle arrest in human Bel7402 cells assessed as accumulation at G1 phase at 0.5 uM after 48 hrs by propidium iodide staining based flow cytometry (reference value: 34.61%); format: functional
MCF7 [18] = assay: Induction of apoptosis in human MCF7 cells assessed as necrotic cells at 0.125 uM after 24 hrs by Annexin-V FITC/propidium iodide staining based flow cytometry (reference value: 0.102%); format: functional

C=C1C(=O)[C@]23[C@H](OC(=O)/C=C/c4ccccc4)[C@H]1CC[C@H]2[C@]12C=CCC(C)(C)[C@H]1[C@H](O)[C@]3(O)OC2
Activity (MCF7 [1]): 24.31%
Activity (MCF7 [2]): Active
Activity (MCF7 [3]): 35.75%
IC50 [4]: 4.73 µM
Activity (MCF7 [5]): 2.18%
Activity (MCF7 [6]): Active
Activity (MCF7 [7]): 24.23%
Activity (Bel-7402 [8]): 8.51%
IC50 (KB 3-1): 5.7 µM
Activity (Mus musculus): Non-Toxic
Activity (Bel-7402 [9]): 10.78%
Activity (Bel-7402 [10]): 31.15%
Activity (MCF7 [11]): 49.37%
Activity (Bel-7402 [12]): 57.83%
Activity (Bel-7402 [13]): 59.37%
TGI (H22): Active
Activity (MCF7 [14]): 33.93%
Activity (Bel-7402 [15]): 27.44%
Activity (Bel-7402 [16]): 58.07%
Activity (Bel-7402 [17]): 34.56%
Activity (MCF7 [18]): 1.14%
